Screening data as filed in PubChem BioAssay.
The list is a sample of the results.
PGC1a acetyl up: raises PGC1a acetylation signal in U2OS cells; activation, % at 15.6 µM; U2OS PGC1a acetylation AlphaScreen, overnight; 350,000 compounds, 0.21% hits;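 active = every replicate reaching activation of at least 50%, whatever the mean replicate activation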;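 also: hits raise the AlphaScreen acetylation signal above neutral controls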
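System: flag-PGC1a/GCN5 U2OS cells / Input: 7000 cells/well / Compound: single test concentration per compound / Incubation: overnight compound treatment, 37 °C / Technique: AlphaScreen on lysates with anti-acetyl-lysine antibody, acceptor and donor beads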
A number is an active result; – = inactive.

SMILES	PGC1a acetyl up
COc1ccc(NC(=O)[C@H](Cc2c[nH]c3ccccc23)NC(=O)[C@@H]2Cc3ccccc3CN2)cc1	–
C[C@H](CO)N1C[C@H](C)[C@@H](CN(C)C(=O)CCN2CCCCC2)Oc2ncc(C#Cc3ccccn3)cc2C1=O	–
N#Cc1sc2nccc(Nc3ccccc3)c2c1N	–
CC(C)c1ccccc1NC(=O)Cn1c(-c2ccccc2Cl)nc2ccccc21	–
CC(C)NC(=O)Nc1ccc2c(c1)C(=O)N([C@@H](C)CO)C[C@@H](C)[C@H](CN(C)C(=O)NC(C)C)OCCCC[C@@H](C)O2	–
CCCn1c(-c2ccccc2)cc(SC)c(C#N)c1=O	–
COc1ccc(NC(=O)N[C@H]2CC[C@@H](CCn3cc(-c4ccccc4F)nn3)O[C@H]2CO)cc1	–
CN(C)c1ccc(C(=O)NC2(N3CCC3=O)CCCC2)cc1	–
COc1cc(C2C(C#N)=C(N)Oc3c2oc(CO)cc3=O)cc(OC)c1OC (stereo unspecified)	102
C[C@H]1CN([C@@H](C)CO)C(=O)c2cc(C3=CCCC3)cnc2O[C@@H]1CN(C)C(=O)c1cccnc1	–
O=C(CCl)Nc1ccc(N=Nc2ccccc2)cc1	101.3
COc1cc(/C=N/NC(=O)c2ccc(O)cc2)ccc1OCC(=O)Nc1cccc([N+](=O)[O-])c1	–
CC(=O)N(C)C[C@H]1Oc2cc(-c3ccc(C#N)cc3)ccc2S(=O)(=O)N([C@@H](C)CO)C[C@@H]1C	–
COc1ccccc1C(=O)N1C(CC(=O)Nc2cc(Cl)ccc2C)C(=O)NC2CCCCC21 (stereo unspecified)	–
C#CC(=O)N(c1cc(OC)ccc1OC)C(C(=O)NC1CCCC1)c1cccs1 (stereo unspecified)	–
CCN(CC)CC#CCOC(c1ccccc1)c1ccccc1	–
Cc1ccc(CCC(=O)Nc2ccc(Cl)cc2)o1	–
C/C=C(/C)C(=O)O[C@@H]1c2cc(OC)c(OC)c(OC)c2-c2c(cc3c(c2OC)OCO3)C[C@H](C)[C@]1(C)O	167
CCn1c(CNc2ccc(C)cc2)nnc1SCC(N)=O	76
O=C(NCc1cccnc1)C1CC(=O)N(C2CCCCC2)C1 (stereo unspecified)	–
O=S(=O)(c1ccc2[nH]ccc2c1)N1CCCCCC1	–
Cc1ccc(-n2nc3ccc(N)cc3n2)cc1	–
COc1ccc(CCN2C(=O)c3[nH]nc(-c4ccccc4O)c3C2c2ccccc2)cc1OC (stereo unspecified)	52.9
O=C(OCc1nnc(-c2ccccc2)o1)C1=COCCO1	–
CCOC(=O)C1=C(C)N=C2SC(C(=O)OC)=CC(=O)N2C1c1cccc(OC)c1 (stereo unspecified)	–
SMILES	PGC1a acetyl up
C[C@H]1CN([C@@H](C)CO)S(=O)(=O)c2ccc(C3=CCCC3)cc2O[C@@H]1CN(C)C	–
CN(c1cccc(NS(=O)(=O)c2cccs2)c1)S(C)(=O)=O	–
COc1ccc(CN(C)C[C@H]2Oc3ccc(NC(=O)Cc4cn(C)c5ccccc45)cc3CC(=O)N([C@@H](C)CO)C[C@@H]2C)cc1	–
C[C@H]1CN([C@@H](C)CO)C(=O)Cc2cc(NS(=O)(=O)c3ccc(F)cc3)ccc2O[C@@H]1CN(C)C(=O)Nc1ccc2c(c1)OCO2	–
C[C@H](CO)N1C[C@H](C)[C@H](CN(C)C(=O)C2CCCCC2)Oc2cc(-c3ccccc3)ccc2S1(=O)=O	63
Cc1ccc(N2CCN(CC(O)COC3CCCCC3)CC2)cc1 (stereo unspecified)	82.0
CC(=NNC(=S)N1CCC1)c1ccccn1	190.1
CC(C)(C)C1CCC(CN2C(Nc3ccccc3)=NC[C@@H]2Cc2ccccc2)CC1 (stereo partly specified)	–
O=C(Nc1cccc(S(=O)(=O)N2CCOCC2)c1)c1ccco1	67
CCN(CCCNC(=O)CN(C)S(=O)(=O)c1cccc2nsnc12)c1ccccc1	89
COc1ccccc1OCCn1c(C(C)O)nc2ccccc21 (stereo unspecified)	56.8
O=C(Nc1cccc(S(=O)(=O)N2CCCCC2)c1)c1ccc([N+](=O)[O-])o1	226
Cc1c(C(=S)Nc2ccccc2)cnn1-c1ccc([N+](=O)[O-])cc1	71
COc1ccc(N2C(=O)CC2(/C=C/c2ccccc2OC)C(=O)NC2CCCC2)cc1 (stereo unspecified)	–
CC(C)CC#Cc1ccc2c(c1)O[C@H](CN(C)Cc1ccccc1)[C@@H](C)CN([C@H](C)CO)S2(=O)=O	–
Cc1nnc(-c2ccccc2)c(=O)n1/N=C/c1c(O)ccc2ccccc12	–
O=C(CN1C(=O)C2CC=CCC2C1=O)Nc1nccs1 (stereo unspecified)	–
O=C(NC[C@@H]1N[C@@H](CO)[C@H]1c1ccc(C2=CCCCC2)cc1)c1ccc(F)cc1	65.5
Cc1noc(C)c1S(=O)(=O)Nc1ccc2c(c1)C(=O)N([C@H](C)CO)C[C@H](C)[C@H](CN(C)C(=O)c1ccncc1)OCCCC[C@@H](C)O2	–
NCCCCCC(=O)O	–
CN(CC(=O)Nc1ccc(F)c(F)c1)S(=O)(=O)c1cccc2nsnc12	63
C[C@@H]1CN([C@H](C)CO)C(=O)c2cc(C#CC3CC3)cnc2O[C@H]1CN(C)C(=O)Nc1ccc(F)cc1	–
COc1ccc(C2c3c(oc4ccccc4c3=O)C(=O)N2CCN2CCOCC2)cc1OC (stereo unspecified)	–
O=C(CCl)NCc1cc(-c2ccc(Cl)cc2)no1	52
